Screening results from PubChem.
Sampled rows, rich in hits. Any-hit rate of the full collection: about 2.9%.
ABHD4 inh = inhibits mouse alpha/beta hydrolase domain 4; Q8VD66; purified mABHD4, FP-Rh probe fluorescence polarization; inhibition, % at 8.92 µM; hit rate 0.54% among 370,000; AID 720543;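 active = inhibition exceeding the mean over every tested compound plus 3 SD, cut at about 30% in these data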
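Test system: mABHD4 protein | Buffer or medium: HEPES pH 7.0 buffer, 150 mM NaCl, 0.01% Pluronic F-127 | Probe or stimulus: FP-Rh fluorescent activity-based probe, added after compound pre-incubation | Timing: Pre-incubation 45 min, probe exposure 60 min, at 25 °C | Technique: Fluorescence polarization, excitation 525 nm, emission 598 nm, BODIPY TMR filters | Repeats: Single well per compound (singlicate)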
PRMT1 inh = blocks human protein arginine methyltransferase 1. inhibition, % at 2.79 µM. hit rate 1.3% among 370,000. Q99873. recombinant PRMT1, activity-based probe fluorescence polarization;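 active = inhibition above about 21% made by adding two undisclosed values, limit read from the data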
HTRA1 inh = blocks human HTRA1 serine peptidase; Q92743; recombinant HTRA1, FP-rhodamine activity-based probe, fluorescence polarization; inhibition, % at 5.96 µM; hit rate 0.5% among 340,000; in the data active = inhibition above about 36%
Target sequence (Q92743 whole entry, looked up): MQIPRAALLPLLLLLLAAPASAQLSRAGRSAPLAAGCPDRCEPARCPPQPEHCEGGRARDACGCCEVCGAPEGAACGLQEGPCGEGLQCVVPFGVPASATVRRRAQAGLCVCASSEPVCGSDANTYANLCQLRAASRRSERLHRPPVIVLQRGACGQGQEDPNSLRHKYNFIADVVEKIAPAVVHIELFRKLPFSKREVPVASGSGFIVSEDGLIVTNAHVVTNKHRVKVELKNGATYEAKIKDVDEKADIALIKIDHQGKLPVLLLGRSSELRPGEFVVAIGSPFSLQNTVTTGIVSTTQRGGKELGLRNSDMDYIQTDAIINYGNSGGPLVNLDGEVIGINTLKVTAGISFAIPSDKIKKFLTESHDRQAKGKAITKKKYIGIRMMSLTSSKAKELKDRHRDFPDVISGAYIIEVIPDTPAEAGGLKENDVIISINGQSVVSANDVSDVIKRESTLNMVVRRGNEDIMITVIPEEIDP
PAD4 inh = blocks human protein arginine deiminase 4 | hit rate 0.41% among 330,000 | recombinant PAD4, RCA probe fluorescence polarization | inhibition, % at 6.36 µM | AID 485272;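 active = percent inhibition above a cutoff equal to the mean of all tested compounds plus 3 SD, cut at about 15% in these data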
TCR-CD3 inh = inhibitors of human TCR-CD3 interaction; AID 651800; hit rate 0.37% among 360,000; TAMRA-labeled TCR probe fluorescence, biochemical; inhibition, % at 9.4 µM; in the data active = inhibition above about 19%;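 note: recombinant mutant TCR 2C K166C tagged with TAMRA read by polarization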
SIAE inh = inhibitors of human sialic acid acetylesterase SIAE. hit rate 0.69% among 370,000. SIAE FP-Rh probe binding, fluorescence polarization. AID 1053197. inhibition, % at 9.66 µM. Q9HAT2;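 active = inhibition above a cutoff: mean of compounds within the control limits plus 3 SD of those, cut at about 17% in these data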
PRMT1 inh conf = confirmation of human PRMT1 inhibitors; hit rate 42% among 3,300; recombinant His-PRMT1, activity-based probe fluorescence polarization; inhibition, % at 2.79 µM; shares compounds with PRMT1 inh; AID 687036;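 active = mean inhibition across replicates above the hit cutoff derived for the earlier primary screen, cut at about 22% in these data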
A number is an active result; – = inactive; · = no result given.

SMILES | ABHD4 inh | PRMT1 inh | HTRA1 inh | PAD4 inh | TCR-CD3 inh | SIAE inh | PRMT1 inh conf
COc1ccc(N2C(=O)CC(N3CCCC4CCCCC43)C2=O)cc1 (stereo not given) | – | 52.5 | – | – | – | – | –
CCCOc1ccc(N2C(=O)CC(N(CCC)C(=O)CCC(=O)O)C2=O)cc1 (stereo not given) | – | – | – | – | – | – | ·
Cc1[nH]c(SCC(=O)Nc2cc(S(C)(=O)=O)ccc2Cl)nc1Cc1ccccc1 | – | 26.4 | – | – | – | – | –
CC(=O)N=Cc1c(C)c(C#N)c(=O)n(C)c1O | – | – | – | – | – | – | ·
COC(=O)c1cccc(Cn2ccc3ccc(-c4ccc5ccn(C(=O)c6ccccc6OC)c5c4)cc32)c1 | – | – | · | · | · | – | ·
Cc1ccc(NC(=O)CN2C(=O)S/C(=C\c3ccc(-c4cccc(C(=O)O)c4C)o3)C2=O)cc1 | · | · | · | – | · | · | ·
CCOC(=O)CC(S(=O)(=O)c1ccccc1)S(=O)(=O)c1ccccc1 | – | 78.9 | – | · | – | – | 58.0
Cc1ccc(CNC(=O)COC(=O)c2cccc(S(=O)(=O)N3CCCCC3)c2)cc1 | – | 86 | – | – | – | – | –
CCCOc1ccc(N2C(=O)CC(N3CCC(C(=O)OCC)CC3)C2=O)cc1 (stereo not given) | – | 56.0 | – | – | – | – | –
Cc1cn2c(=O)c3ncn(C4OC(CO)C(O)C4O)c3n(C)c2n1 (stereo not given) | – | – | · | · | – | – | ·
COc1ccc(NC(=O)CC2Sc3ncnn3C2=O)cc1 (stereo not given) | – | 86 | – | – | – | – | 25
C1CSC2(N1)C1CC3CC2CC(C1)C31NCCS1 (stereo not given) | – | 63 | – | – | – | – | 45
O=C(c1ccc2c(c1)OCO2)N1CCC(Oc2cccnc2)CC1 | – | – | · | · | · | – | ·
O=C(NC(=S)Nc1ccc(S(=O)(=O)Nc2nccs2)cc1)C1CC1 | – | – | – | – | – | – | ·
COc1ccccc1NC(=O)CSC(N)=O | – | 81.0 | – | – | – | – | 93.5
Oc1ccc2nnc3c(Br)cnn3c2c1 | – | 49.6 | – | – | – | – | 49.6
Cc1cc(NS(=O)(=O)c2ccc(NC(=O)Cc3ccccc3)cc2)no1 | – | – | · | · | · | – | ·
COc1ccc(CCN(C)C2CC(=O)N(c3ccccc3)C2=O)cc1OC (stereo not given) | – | 45.6 | – | – | – | – | –
CCN1CCc2c(OCC(=O)N3CCC(C)CC3)cccc2C1=O | – | – | – | – | – | – | ·
O=C(CC1SC2=NCCN2C1=O)Nc1ccc(Cl)cc1 (stereo not given) | – | – | – | – | – | – | ·
CCc1noc(C)c1C(=O)OC(C)C(=O)Nc1cc([N+](=O)[O-])ccc1OC (stereo not given) | – | 98 | – | – | – | – | –
Cc1nnc(Sc2cc(NCCCO)c([N+](=O)[O-])c3nonc23)s1 | – | 91 | – | · | – | – | 84
COc1ccc(N2C(=O)CC(N(C)CCc3ccc(OC)c(OC)c3)C2=O)cc1 (stereo not given) | – | 47.6 | – | – | – | – | –
O=C(CCc1ccccc1)N[C@H]1[C@@H](OC(=O)c2ccc([N+](=O)[O-])cc2)CCC[C@]12C(=O)N(Cc1ccccc1)c1ccccc12 | – | – | · | · | · | – | ·
Cc1ccc(C2CC(c3ccccc3)=NN2C(=S)Nc2ccccc2)o1 (stereo not given) | – | 50.6 | – | – | – | – | –
SMILES | ABHD4 inh | PRMT1 inh | HTRA1 inh | PAD4 inh | TCR-CD3 inh | SIAE inh | PRMT1 inh conf
COc1cc(OC)c(C#N)c(S(=O)(=O)Cc2ccccc2)c1 | – | – | – | – | – | – | ·
C=C1C(=O)C23C(O)C1CCC2C12COC3(O)C(O)C1C(C)(C)CCC2O (stereo not given) | – | 29 | · | · | – | – | 41
O=[N+]([O-])c1cnc(Sc2ccncn2)c([N+](=O)[O-])c1 | – | 71.1 | – | · | – | – | 89.6
O=c1oc2cc(O)ccc2cc1-c1nc2ccccc2o1 | – | 71 | · | · | – | – | 68
O=C(/C=C/c1ccccc1)CCN1CCOCC1 | – | 27.1 | – | · | – | – | 58.0
CCCCN1CN2CCc3ccccc3C2CS1(=O)=O (stereo not given) | – | – | · | · | · | – | ·
COc1cc(/C=C/C(=O)O)cc(S(=O)(=O)Nc2ccc3nc(C)sc3c2)c1OC | – | 25.3 | – | – | – | – | 27.6
CS(=O)(=O)N1c2ccccc2C[C@H]1Cc1cc2ccccc2o1 | – | – | · | · | · | – | ·
